From PubChem BioAssay
Mcl1-Bid inh: Mcl-1/Bid binding inhibitors, primary screen, biochemical, TR-FRET, 1536-well; TR-FRET Mcl-1/Bid-Dy647 peptide binding; inhibition, % at 21.7 µM; Induced myeloid leukemia cell differentiation protein Mcl-1 (Homo sapiens), Q07820; 220,000 tested, 0.97% active;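 active = compounds that cut the binding signal by more than half at the single screening dose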;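 note: His-tagged Mcl-1 with europium anti-His antibody binding Bid BH3 peptide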
Target sequence (Q07820 whole entry, looked up): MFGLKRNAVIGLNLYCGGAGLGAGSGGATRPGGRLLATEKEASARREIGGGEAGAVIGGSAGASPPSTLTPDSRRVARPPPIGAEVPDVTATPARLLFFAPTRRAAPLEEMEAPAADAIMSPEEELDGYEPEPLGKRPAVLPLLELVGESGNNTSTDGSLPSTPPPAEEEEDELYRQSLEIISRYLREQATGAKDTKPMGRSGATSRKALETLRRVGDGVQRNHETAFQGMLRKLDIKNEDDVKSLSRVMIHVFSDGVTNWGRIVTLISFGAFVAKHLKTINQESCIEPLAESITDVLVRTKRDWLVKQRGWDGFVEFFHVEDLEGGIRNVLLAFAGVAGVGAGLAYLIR
Mcl-1 Bim block: inhibitors of Bim peptide binding to Mcl-1, primary screen, biochemical, bead-based flow cytometry, multiplex | Induced myeloid leukemia cell differentiation protein Mcl-1 (Homo sapiens), Q07820 | Bim peptide-Mcl-1 binding | inhibition, % at 10 µM | 190,000 tested, 0.1% active | AID 1009, 2008; in the data active = inhibition above about 40%
Arbovirus anti: antivirals against arbovirus infection, primary screen, cell-based, full library, 10K replicate subset | AID 1251, 2008 | inhibition, % at 10 µM | arbovirus infection cell-based antiviral screen | 200,000 tested, 0.37% active; in the data active = inhibition above about 30%
Mcl1-Noxa inh: Mcl-1/Noxa binding inhibitors, primary screen, biochemical, TR-FRET, 1536-well | TR-FRET Mcl-1/Noxa peptide binding, 2 h | inhibition, % at 21.7 µM | 220,000 tested, 1.5% active | AID 1022, 2008;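 active = compounds that cut the protein-peptide binding signal by more than 50% relative to plate controls in a single-dose test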;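 note: His-tagged Mcl-1 with rhodamine Noxa BH3 peptide and terbium anti-His antibody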
m-calpain inh: inhibitors of pig calpain II, primary screen, biochemical, fluorogenic peptide substrate, 1536-well | purified calpain II, 30 min | inhibition, % at 16 µM | 220,000 tested, 0.37% active | AID 1236, 2008;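 active = inhibition above about 50%, limit read from the data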
Calb biofilm kill: clotrimazole potentiators killing C. albicans biofilm, primary screen, 4-compound mixtures; inhibition, % at 7.6 µM; C. albicans biofilm persisters + clotrimazole, fluorescence viability; primary screen in compound mixtures of four per well; AID 1242, 2008; 120,000 tested, 0.02% active;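 active = inhibition above 30.3% in the primary screen of four-compound pools, then above 30% when the compound was retested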;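 note: compounds exposed to preformed 24 h biofilms for 48 h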
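Incubation: 24 h biofilm formation, then 48 h compound exposure, 37 °C | Material: C. albicans biofilms | Buffer or medium: RPMI/MOPS medium, pH 7.0 | Measured by: 2-h Alamar Blue fluorescence, 535/590 nm excitation/emission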
Of the large screens only hits and unclear results are named; the others gave an inactive call. Sampled rows, rich in hits. Any-hit rate of the full collection: about 2.8%.

COCCNc1nc(-c2cc(C)c(C)cc2C)cs1	none
CCOc1cc(/C=C2/C(=O)N(c3ccccc3)N=C2C)ccc1OC(=O)c1cccs1	none (no result: Calb biofilm kill)
O=C(/C=C/c1ccco1)Nc1ccc2nn(-c3ccccc3)nc2c1	Mcl1-Noxa inh 78
COc1ccc(CC(=O)Nc2ccc(N3CCOCC3)cc2)cc1S(=O)(=O)N1CCOCC1	none (no result: Mcl-1 Bim block, Arbovirus anti)
O=S1(=O)c2ccccc2N=NN1Cc1ccc(Cl)c(Cl)c1	Mcl1-Noxa inh 77.4 (no result: Calb biofilm kill)
COc1cccc(NC(=O)c2cc([N+](=O)[O-])ccc2NCc2cccnc2)c1	none
CCOc1ccc(CCNC(=O)Cn2ccc3ccccc3c2=O)cc1OCC	none
Cc1nnc(Sc2cc(C(=O)NC3CC3)c3ccccc3n2)s1	Mcl1-Bid inh 98.6 (no result: Mcl-1 Bim block, Arbovirus anti)
S=c1[nH]nc(-c2cc(-c3ccccc3)n[nH]2)n1/N=C/c1ccc(Br)s1	Mcl1-Noxa inh 69.9 (no result: Mcl-1 Bim block, Arbovirus anti)
CCCc1nc2c(=O)[nH]c3ccccc3c2o1	none (no result: Calb biofilm kill)
Cc1cc(C)c2cc3c(N)c(C(=O)Nc4c(C)[nH]c(=O)[nH]c4=O)sc3nc2c1	Mcl1-Noxa inh 54
O=C(CSc1ncn(-c2ccccc2)n1)Nc1nc(-c2ccccc2)cs1	none
COc1ccc(C(=O)n2nc(C)c(Br)c2C)cc1	Mcl1-Noxa inh 84.8 (no result: Calb biofilm kill)
O=C(Cc1c(Cl)cccc1Cl)OCC(=O)N1CCc2ccccc2C1	Mcl1-Bid inh 78.3
COC(=O)c1cc(N2C(=O)C3C(C2=O)C2(C)C=CC3(C)O2)ccc1Cl (stereo not drawn)	Mcl1-Noxa inh 69 (no result: Calb biofilm kill)
FC(F)(F)c1cccc(OCC2CNC(=S)O2)c1 (stereo not drawn)	none (no result: Mcl-1 Bim block, Arbovirus anti)
CC12CN3CC(C)(CN(C1)C3c1ccccc1Cl)C2O (stereo not drawn)	Mcl1-Noxa inh 88 (no result: Calb biofilm kill)
COc1cc(OC)c(S(=O)(=O)NC(C)C)cc1C(=O)O	none (no result: Mcl-1 Bim block, Arbovirus anti)
N#C/C(=C(/O)c1ccc(-c2cccc([N+](=O)[O-])c2)o1)c1nc2ccccc2s1	Mcl1-Noxa inh 88
O=C(CSc1ncnc2c1cnn2-c1ccccc1)Nc1ccccc1	none (no result: Calb biofilm kill)
Cn1c(N)c(C(=O)COC(=O)c2cc(-c3ccco3)nc3ccccc23)c(=O)n(C)c1=O	Mcl1-Noxa inh 87
O=C(CCN1C(=O)c2ccccc2C1=O)Nc1ccc(-c2nc3ccccc3o2)cc1	none (no result: Calb biofilm kill)
COc1cccc(/C=C/C(=O)Nc2ccc3c(c2)OCCO3)c1OC	none
Cc1ccc2nc(-c3ccc(SCC(=O)Nc4nnc(C)s4)nc3)[nH]c2c1	Mcl1-Bid inh 70, Mcl1-Noxa inh 68
O=c1cc(CN2CCN(c3cccc(C(F)(F)F)c3)CC2)nc2sccn12	none (no result: Mcl-1 Bim block, Arbovirus anti)
CC(=O)NC1=NN(C(C)=O)C(c2ccco2)S1 (stereo not drawn)	none (no result: Mcl-1 Bim block, Arbovirus anti)
Cc1ccc(S(=O)(=O)Nc2ccccc2C(=O)NCc2cccnc2)cc1	Mcl1-Noxa inh 66.1
CC(C)Cc1csc(NC(=O)c2ccccc2Cl)c1C(=O)O	Arbovirus anti 66
COc1ccc(OC)c(NC(=O)COC(=O)c2cc3c(s2)CCC3)c1	Mcl-1 Bim block 95, Mcl1-Noxa inh 72
O=C1N=c2ccccc2=C1c1sc(Nc2ccc(O)cc2)nc1O	Arbovirus anti 35.6, Mcl1-Noxa inh 83.0
C#CCOCCOCCOCCNc1nc(N2CCN(C(=O)[C@H]([C@@H](C)CC)n3cc(CCCN=C(N)N)nn3)CC2)nc(N2CCN(C(=O)[C@H]([C@@H](C)CC)n3cc(CCCN=C(N)N)nn3)CC2)n1	Mcl1-Bid inh 62
O=Nc1ccc(NOC(=O)c2ccccc2Br)cc1	none
Cc1cc(C(=O)CSc2nnc(-c3ccccc3)n2C)c(C)n1C	none (no result: Calb biofilm kill)
O=C(COC(=O)c1cncc(Br)c1)NCc1ccco1	Mcl1-Noxa inh 56 (no result: Calb biofilm kill)
Cc1ccc(-n2sc3ccccc3c2=O)cc1S(=O)(=O)N1CCCCC1	Mcl1-Noxa inh 53.5 (no result: Calb biofilm kill)
COc1ccc(NS(=O)(=O)c2ccc3nc(COc4ccc(C#N)cc4)[nH]c3c2)cc1	none
COc1cc2c(c(OC)c1O)C(=O)CO2	none (no result: Mcl-1 Bim block, Arbovirus anti)
COc1ccc(NC(=O)COC(=O)c2ccc(Cl)c(S(N)(=O)=O)c2)c([N+](=O)[O-])c1	Mcl1-Noxa inh 53 (no result: Mcl-1 Bim block, Arbovirus anti)
O=C(NCC1CCCO1)c1cc(S(=O)(=O)Nc2ccc(Br)cc2)ccc1Cl (stereo not drawn)	none
O=C(Nc1nc2ccccc2[nH]1)c1ccc(Cl)c([N+](=O)[O-])c1	Mcl1-Noxa inh 82
O=C(Nc1ccc(Cl)cc1Cl)c1ccc(-c2ccccc2)cc1	Mcl1-Noxa inh 70
CC(C)CC1=NN2C(=N)/C(=C\c3coc4ccccc4c3=O)C(=O)N=C2S1	Arbovirus anti 41
CC1(C)NC(=O)N(CCOCCOc2ccccc2-c2ccccc2)C1=O	none
CCCCCC1CC(=O)C=C(C)C1C(=O)OC (stereo not drawn)	none (no result: Mcl-1 Bim block, Arbovirus anti)
CC1=CCC2C(=O)N(c3ccc(OC(=O)c4ccco4)cc3)C(=O)C2C1 (stereo not drawn)	none
CC(C)Nc1ccc(Nc2ccnc3cc4ccccc4cc23)cc1	Mcl1-Noxa inh 68 (no result: Mcl-1 Bim block, Arbovirus anti)
CCN(CC)S(=O)(=O)c1cccc(NC(=O)c2ccc(Sc3nncn3C)c([N+](=O)[O-])c2)c1	none
Cc1cc(C)nc(/N=C(\N)N2CCc3ccccc32)n1	Mcl-1 Bim block 49
COc1ccc(C(CCN2CCOCC2)c2c(O)cc(OC)cc2OC)cc1 (stereo not drawn)	none (no result: Mcl-1 Bim block, Arbovirus anti)
Cc1nnsc1C(=O)NNC(=O)Nc1ccccc1	none
N/C(=N/O)c1ccccc1N1CCC(Cc2ccccc2)CC1	none
CC(=O)N1CCc2cc(C(=O)CN3CCN(c4ccccn4)CC3)ccc21	none (no result: Mcl-1 Bim block, Arbovirus anti)
Cc1ccc(CNC(=O)c2ccc3c(=O)[nH]c4c(C(=O)NCC5CCCO5)sc(=S)n4c3c2)cc1 (stereo not drawn)	Mcl1-Noxa inh 74
Cc1cc(=O)oc2cc(OC(C)C(=O)N3CCOCC3)ccc12 (stereo not drawn)	none (no result: Calb biofilm kill)
CCn1c(-c2ccccc2)c[nH]c1=S	none (no result: Calb biofilm kill)
CCOc1ccccc1NC(=O)CN1CCC(NC(=O)c2ccccc2)CC1	none (no result: Calb biofilm kill)
O=S(=O)(Cc1ccccc1)NCC1CCCN(Cc2ccc(F)c(F)c2)C1 (stereo not drawn)	m-calpain inh 65
CCOC(=O)C1(CCOC)CCN(C(C)CCc2ccc(OC)cc2)CC1 (stereo not drawn)	none
COc1ccccc1C1C2C(=O)N(c3ccccc3)C(=O)C2ON1c1ccccc1 (stereo not drawn)	none (no result: Calb biofilm kill)
COc1cccc(-c2nc(Oc3cccc(C)c3C)c3ccccc3n2)c1O	Mcl1-Bid inh 52
NS(=O)(=O)c1ccc(N/C=C\C(=O)c2ccc3ccccc3c2)cc1	Mcl1-Bid inh 54
Cc1nc2ccccc2nc1OCc1ccc([N+](=O)[O-])cc1	none
Cn1c(=O)c2c(nc(N/N=C/c3ccc(OC(=O)c4ccco4)cc3)n2Cc2ccc(F)cc2)n(C)c1=O	Mcl1-Bid inh 59
Cc1nc(-c2ccc(S(=O)(=O)Oc3ccccc3Cl)s2)cs1	none (no result: Mcl-1 Bim block, Arbovirus anti)
O=C(C1CCN(Cc2cccs2)CC1)N1CCN(Cc2ccc3c(c2)OCO3)CC1	none
CCc1cc(N2CCOCC2)cc2c1[nH]c1ccccc12	Mcl1-Noxa inh 70.2 (no result: Calb biofilm kill)
O=C(Nc1c(-c2ccccc2)nc2ccccn12)c1cccs1	Arbovirus anti 39
CCOc1cc(/C=C2/NC(=O)N(Cc3ccccc3F)C2=O)ccc1O	none
COc1cccc(OC)c1-c1nn2c(-c3cc(-c4ccccc4)n[nH]3)nnc2s1	m-calpain inh 85 (no result: Mcl-1 Bim block, Calb biofilm kill)
O=C(NC1CCCC1)c1sc(=S)n2c1[nH]c(=O)c1ccccc12	none (no result: Calb biofilm kill)
